Screening data: PubChem BioAssay, Broad Institute
Shown are actives, neighbours in structure and some others; about 0.58% of the full set was active somewhere.
Cneo AK release: Cryptococcus neoformans cell lysis inducers, primary screen, AK release luminescence, single concentration. hit rate 0.2% among 360,000. C. neoformans lysis, adenylate kinase release luminescence, 4 h; normalised: neutral wells 0, clomiphene wells 100. lysis activity, % at 15 µM;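 active = mean lysis activity across replicates of at least 80%, whatever share of replicates individually reach that level; inactive = mean lysis activity below 80%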
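Material: C. neoformans cells | Amount: Yeast cell density of 5 × 10^6 cells/mL | Medium: Fresh YPD growth medium | Dosing: Single dose | Times: Static 4 h at 37 °C with compound, 1 h detection | Detection: AK luminescence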
PglD inh: C. jejuni PglD acetyltransferase inhibitors, primary screen, biochemical, DTNB colorimetric, single point. UDP-N-acetylbacillosamine N-acetyltransferase PglD (Campylobacter jejuni). purified PglD enzyme, DTNB colorimetric CoA detection. inhibition, % at 12.5 µM. hit rate 0.098% among 360,000. AID 602405, 2012; in the data active = inhibition above about 16%, passing the limit was not always enough
PvdQ inh: P. aeruginosa PvdQ acylase inhibitors, primary screen, biochemical, fluorescence, plate reader and imaging, single point; purified PvdQ acylase; hit rate 0.063% among 340,000; inhibition, % at 10 µM; in the data active = inhibition above about 30%, passing the limit was not always enough;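 also: 0% = vehicle neutral wells and 100% = reference inhibitor wells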
PDI turbidity: inhibitors of human PDI, primary screen, biochemical, turbidity, single point, plate reader; Protein disulfide-isomerase (Homo sapiens), P07237; PDI insulin aggregation turbidity, A650, 90 min; inhibition, % at 10 µM; hit rate 0.052% among 350,000;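 active = mean inhibition across replicates of 30% or more, whatever share of single replicates reach that level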
miR-122 sensor: miR-122 Renilla sensor signal increase in Huh7, primary screen, miR-122 inhibitor project, cell-based, single point, plate reader | Huh7 miR-122 Renilla luciferase sensor, 48 h; neutral wells = 0, positive control = 100 | activation (reporter increase), % at 12.5 µM | hit rate 0.3% among 340,000 | AID 602342, 2012;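 active = mean replicate activation score at least 90 and every replicate individually at or above 90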;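 also: higher luciferase means less miR-122 activity so hits act as miR-122 inhibitors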
ERp5 inh: inhibitors of ERp5-driven insulin aggregation, primary screen, biochemical, turbidity, absorbance 650 nm, single point; 90 min; inhibition, % at 9.99 µM; hit rate 0.05% among 350,000; AID 651711, 2012;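 active = mean replicate inhibition above about 25%, with every replicate also reaching it, limit read from the data, passing the limit was not always enough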
Target sequence (Q15084 whole entry, looked up): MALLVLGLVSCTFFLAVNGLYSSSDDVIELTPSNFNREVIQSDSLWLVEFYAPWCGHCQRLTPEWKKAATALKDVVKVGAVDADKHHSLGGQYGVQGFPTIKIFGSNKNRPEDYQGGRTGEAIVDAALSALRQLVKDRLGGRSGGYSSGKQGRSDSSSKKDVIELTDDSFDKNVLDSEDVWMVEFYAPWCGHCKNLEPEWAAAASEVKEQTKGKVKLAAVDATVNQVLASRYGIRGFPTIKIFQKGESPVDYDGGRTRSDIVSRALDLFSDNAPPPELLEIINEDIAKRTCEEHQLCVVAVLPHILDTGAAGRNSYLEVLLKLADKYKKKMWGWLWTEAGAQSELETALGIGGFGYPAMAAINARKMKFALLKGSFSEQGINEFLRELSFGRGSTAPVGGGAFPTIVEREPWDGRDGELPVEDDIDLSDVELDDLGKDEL
Active calls of the source: *; [ ] = dose if it differs, or a comment.

Cc1ccc(S(=O)(=O)Nc2cc(C)c(O)c(S(=O)(=O)c3ccc(C)cc3)c2)cc1 was read as PglD inh -1.7, PvdQ inh -11.2, PDI turbidity -9.0, miR-122 sensor 139.6* and ERp5 inh -6.9.
O=C(C[C@H]1CC[C@H]2[C@@H](COC[C@@H](O)CN2Cc2ccccc2F)O1)N[C@@H]1CCN(Cc2ccccc2)C1 was read as Cneo AK release -4.9, PglD inh -3.8, miR-122 sensor -0.9[16.7 µM] and ERp5 inh 3.1.
O=C(c1cc(Cl)ccc1Cl)N1CCN(c2ccccn2)CC1 was read as Cneo AK release -0.6, PglD inh 5.1, PvdQ inh -11.2, PDI turbidity -3.9, miR-122 sensor 0.0 and ERp5 inh 2.0.
Cc1noc(C)c1S(=O)(=O)Nc1cccc2c1O[C@H](CN(C)Cc1ccc(-c3ccccc3)cc1)[C@H](C)CN([C@@H](C)CO)C2=O was read as Cneo AK release 1.3, PglD inh 0.7, miR-122 sensor 4.0[16.7 µM] and ERp5 inh 5.1.
For O=C(c1cccc([N+](=O)[O-])c1)N1CC2C3C=CC(C3)C2C1 (configuration not stated) the results were Cneo AK release 0.3, PglD inh 1.1, PvdQ inh 42.6*, PDI turbidity -5.6, miR-122 sensor 0.2 and ERp5 inh -8.7.
Screening C[C@@H]1CN([C@H](C)CO)S(=O)(=O)c2ccc(C#C[C@@H](C)O)cc2O[C@@H]1CN(C)Cc1ccncc1 returned Cneo AK release 83.5*, PglD inh 1.5, miR-122 sensor 49.7[16.7 µM] and ERp5 inh -5.1.
C[C@H](O)C#Cc1ccc2c(c1)O[C@H](CN(C)Cc1ccncc1)[C@H](C)CN([C@H](C)CO)S2(=O)=O was read as Cneo AK release 95.3*, PglD inh 1.2, miR-122 sensor 21.7[16.7 µM] and ERp5 inh -1.4.
COc1ccc(S(=O)(=O)Nc2ccc3c(c2)C(=O)N([C@H](C)CO)C[C@@H](C)[C@@H](CN(C)C(=O)Nc2ccccc2)O3)cc1 was read as Cneo AK release 82.8*, PglD inh 3.1, miR-122 sensor -1.7[16.7 µM] and ERp5 inh 5.6.
For COc1ccc(C2c3ccc(O)cc3Oc3ncn(Cc4ccco4)c(=N)c32)cc1OC (configuration not stated) the results were Cneo AK release -5.6, PglD inh -1.1, PvdQ inh -9.0, PDI turbidity 32.7*, miR-122 sensor -10.1 and ERp5 inh 5.0.
`C[C@@H]1CN([C@@H](C)CO)C(=O)c2cc(N(C)C)ccc2O[C@@H]1CN(C)Cc1ccc(C(=O)Nc2ccccc2N)cc1` gave Cneo AK release -1.1, PglD inh 0.3, miR-122 sensor 253.9*[16.7 µM] and ERp5 inh 10.1.
For O=C(Nc1ccc(F)cc1)N1C[C@@H]2[C@H](c3ccccc31)[C@H](CO)N2Cc1cocn1 the results were Cneo AK release 91.3*, PglD inh -1.5, miR-122 sensor -2.8[16.7 µM] and ERp5 inh 2.7.
Screening COc1ccc(C)cc1S(=O)(=O)Nc1cc2c3c(c1)CC(=O)N3CCC2 returned Cneo AK release 0.6, PglD inh -0.6, PvdQ inh 0.4, PDI turbidity 26.3, miR-122 sensor 34.5 and ERp5 inh 5.0.
C[C@H]1CN([C@@H](C)CO)C(=O)CCCn2nncc2CO[C@@H]1CN(C)Cc1cccnc1 was read as Cneo AK release 4.5, PglD inh -3.5, miR-122 sensor -0.2[16.7 µM] and ERp5 inh 1.6.
COc1ccc(NS(=O)(=O)c2cc(NC(=O)c3ccccn3)ccc2OC)cc1Br was read as Cneo AK release -0.1, PglD inh -2.2, PvdQ inh -5.2, PDI turbidity 2.7, miR-122 sensor 52.0 and ERp5 inh -0.9.
